Experimental data from ChEMBL document CHEMBL1212735, “Metronidazole resistance in Prevotella spp. and description of a new nim gene in Prevotella baroniae” (2010).
≈ marks a conversion by molar mass, not a printed value.

Legend:
Assay type in all cases: functional
[1] = system: Prevotella nanceiensis; test: Antimicrobial activity against slow growing colonies of Prevotella nanceiensis LBN 293b deficient in nim gene assessed as inhibition of growth at 48 hrs by agar dilution method; details: Hoylesella nanceiensis
Procedure, shortened: (§1)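 Metronidazole MIC by agar dilution per CLSI M11-A7 on brucella agar with 5% sheep blood, hemin and vitamin K1. Plates incubated anaerobically at 35°C and read at 48 h, with a second reading after a further 72 h. B. fragilis ATCC 25285T and B. thetaiotaomicron ATCC 29741 served as controls. Done in duplicate; EUCAST breakpoints applied (S ≤4, R ≥8 μg/ml).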

[2] = system: Prevotella bivia; test: Antimicrobial activity against slow growing colonies of Prevotella bivia LBP 78 deficient in nim gene assessed as inhibition of growth at 48 hrs by agar dilution method; details: LBP 78, 48 h; procedure, shortened: as §1
[3] = system: Prevotella bivia; test: Antimicrobial activity against Prevotella bivia LBP 4 deficient in nim gene assessed as inhibition of growth at 48 hrs by agar dilution method; details: LBP 4, 48 h
Procedure, shortened: (§2)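 Metronidazole MIC by agar dilution (CLSI M11-A7) on brucella agar with 5% sheep blood, hemin and vitamin K1. Plates were read after 48 h at 35°C under anaerobic conditions. Susceptible was MIC ≤ 4 μg/ml and resistant MIC ≥ 8 μg/ml (EUCAST). B. fragilis ATCC 25285T and B. thetaiotaomicron ATCC 29741 were run as controls. Duplicate assays.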

[4] = system: Prevotella bivia; test: Antimicrobial activity against slow growing colonies of Prevotella bivia LBP 52 deficient in nim gene assessed as inhibition of growth at 48 hrs by agar dilution method; details: LBP 52, 48 h; procedure, shortened: as §1
[5] = system: Prevotella nanceiensis; test: Antimicrobial activity against slow growing colonies of Prevotella nanceiensis LBN 297 deficient in nim gene assessed as inhibition of growth at 48 hrs by agar dilution method; details: Hoylesella nanceiensis, LBN 297, 48 h; procedure, shortened: as §1
[6] = system: Prevotella bivia; test: Antimicrobial activity against Prevotella bivia LBN 371 deficient in nim gene assessed as inhibition of growth at 48 hrs by agar dilution method; details: LBN 371, 48 h; procedure, shortened: as §2
[7] = system: Prevotella nanceiensis; test: Antimicrobial activity against Prevotella nanceiensis LBN 293b deficient in nimI gene assessed as inhibition of growth after several passages on plates containing increasing concentration of compound by agar dilution method; details: Hoylesella nanceiensis
Procedure, shortened: (§3)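 Induction of metronidazole resistance: bacterial suspensions inoculated onto brucella blood agar (5% sheep blood, hemin, vitamin K1) containing metronidazole at increasing concentrations, grown anaerobically at 37°C. Colonies growing at the highest concentration were retested for MIC by CLSI agar dilution on the same agar. Duplicate experiments.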

[8] = system: Prevotella nanceiensis; test: Antimicrobial activity against Prevotella nanceiensis LBN 293b deficient in nim gene assessed as inhibition of growth at 48 hrs by agar dilution method; details: Hoylesella nanceiensis; procedure, shortened: as §2
[9] = system: Prevotella nanceiensis; test: Antimicrobial activity against Prevotella nanceiensis LBN 297 deficient in nim gene assessed as inhibition of growth at 48 hrs by agar dilution method; details: Hoylesella nanceiensis, LBN 297, 48 h; procedure, shortened: as §2
[10] = system: Prevotella bivia; test: Antimicrobial activity against Prevotella bivia LBN 361 deficient in nim gene assessed as inhibition of growth at 48 hrs by agar dilution method; details: LBN 361, 48 h; procedure, shortened: as §2
[11] = system: Prevotella baroniae; test: Antimicrobial activity against Prevotella baroniae LBN 475 expressing nim gene assessed as inhibition of growth at 48 hrs by agar dilution method; details: Segatella baroniae, LBN 475, 48 h; procedure, shortened: as §2
[12] = system: Prevotella bivia; test: Antimicrobial activity against Prevotella bivia LBN 346 deficient in nim gene assessed as inhibition of growth at 48 hrs by agar dilution method; details: LBN 346, 48 h
Procedure, shortened: (§4)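 Agar dilution MIC on brucella agar with 5% sheep blood, hemin and vitamin K1, following CLSI M11-A7. Plates read after 48 h at 35°C under anaerobic conditions, with B. fragilis ATCC 25285T and B. thetaiotaomicron ATCC 29741 as controls. Assays in duplicate. Isolates kept at −80°C in brucella broth with 15% glycerol. Interpretation used EUCAST breakpoints (S ≤4, R ≥8 μg/ml).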

[13] = system: Prevotella bivia; test: Antimicrobial activity against Prevotella bivia LBP 65 deficient in nim gene assessed as inhibition of growth at 48 hrs by agar dilution method; details: LBP 65, 48 h; procedure, shortened: as §2
[14] = system: Prevotella bivia; test: Antimicrobial activity against Prevotella bivia LBN 464 deficient in nim gene assessed as inhibition of growth at 48 hrs by agar dilution method; details: LBN 464, 48 h; procedure, shortened: as §2
[15] = system: Prevotella bivia; test: Antimicrobial activity against slow growing colonies of Prevotella bivia LBN 330 deficient in nim gene assessed as inhibition of growth at 48 hrs by agar dilution method; details: LBN 330, 48 h
Procedure, shortened: (§5)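 Slowly growing colonies inside the Etest inhibition zone, seen after prolonged incubation (an additional 72 h after the 48 h reading), were subcultured without antibiotic. They were then retested for metronidazole MIC by agar dilution on supplemented brucella blood agar under anaerobic conditions.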

[16] = system: Prevotella baroniae; test: Antimicrobial activity against Prevotella baroniae LBP19 expressing nimI gene assessed as inhibition of growth after several passages on plates containing increasing concentration of compound by agar dilution method; details: Segatella baroniae; procedure, shortened: as §3
[17] = system: Prevotella bivia; test: Antimicrobial activity against slow growing colonies of Prevotella bivia LBN 467 deficient in nim gene assessed as inhibition of growth at 48 hrs by agar dilution method; details: LBN 467, 48 h; procedure, shortened: as §1
[18] = system: Prevotella bivia; test: Antimicrobial activity against slow growing colonies of Prevotella bivia LBN 464 deficient in nim gene assessed as inhibition of growth at 48 hrs by agar dilution method; details: LBN 464, 48 h; procedure, shortened: as §1
[19] = system: Prevotella bivia; test: Antimicrobial activity against slow growing colonies of Prevotella bivia LBN 374 deficient in nim gene assessed as inhibition of growth at 48 hrs by agar dilution method; details: LBN 374, 48 h; procedure, shortened: as §1
[20] = system: Prevotella buccae; test: Antimicrobial activity against Prevotella buccae LBN 465 deficient in nimI gene assessed as inhibition of growth after several passages on plates containing increasing concentration of compound by agar dilution method; details: Segatella buccae; procedure, shortened: as §3
[21] = system: Prevotella baroniae; test: Antimicrobial activity against Prevotella baroniae LBN 427 expressing nim gene assessed as inhibition of growth at 48 hrs by agar dilution method; details: Segatella baroniae, LBN 427, 48 h; procedure, shortened: as §2
[22] = system: Prevotella bivia; test: Antimicrobial activity against Prevotella bivia LBN 445 deficient in nim gene assessed as inhibition of growth at 48 hrs by agar dilution method; details: LBN 445, 48 h; procedure, shortened: as §4
[23] = system: Prevotella baroniae; test: Antimicrobial activity against Prevotella baroniae DSM 16972T expressing nim gene assessed as inhibition of growth at 48 hrs by agar dilution method; details: Segatella baroniae; procedure, shortened: as §2
[24] = system: Prevotella buccae; test: Antimicrobial activity against Prevotella buccae LBN 465 deficient in nimI gene assessed as inhibition of growth after three consecutive subcultures on compound free medium by agar dilution method; details: Segatella buccae
Procedure, shortened: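 Resistance induction: bacterial suspensions were plated on supplemented brucella blood agar with rising metronidazole concentrations. Colonies from the highest concentration were tested by agar dilution. MIC was then redetermined after three consecutive subcultures on drug-free agar. Resistance counted as stable if the MIC held within ±1 dilution. Anaerobic growth at 37°C. Duplicate experiments.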

[25] = system: Prevotella bivia; test: Antimicrobial activity against Prevotella bivia LBN 478 deficient in nim gene assessed as inhibition of growth at 48 hrs by agar dilution method; details: LBN 478, 48 h; procedure, shortened: as §2
[26] = system: Prevotella baroniae; test: Antimicrobial activity against Prevotella baroniae DSM 16972T expressing nimI gene assessed as inhibition of growth after several passages on plates containing increasing concentrations of compound by agar dilution method; details: Segatella baroniae; procedure, shortened: as §3
[27] = system: Prevotella bivia; test: Antimicrobial activity against slow growing colonies of Prevotella bivia LBN 331 deficient in nim gene assessed as inhibition of growth at 48 hrs by agar dilution method; details: LBN 331, 48 h; procedure, shortened: as §5

## Cc1ncc([N+](=O)[O-])n1CCO [METRONIDAZOLE]
[1]
  MIC: 32 µg/mL (≈ 187 µM)
[2]
  MIC: 8 µg/mL (≈ 46.7 µM)
[3]
  MIC: 2 µg/mL (≈ 11.7 µM)
[4]
  MIC: 16 µg/mL (≈ 93.5 µM)
[5]
  MIC: 16 µg/mL (≈ 93.5 µM)
[6]
  MIC: 4 µg/mL (≈ 23.4 µM)
[7]
  MIC: 256 µg/mL (≈ 1500 µM)
[8]
  MIC: 2 µg/mL (≈ 11.7 µM)
[9]
  MIC: 2 µg/mL (≈ 11.7 µM)
[10]
  MIC: 2 µg/mL (≈ 11.7 µM)
[11]
  MIC: 4 µg/mL (≈ 23.4 µM)
[12]
  MIC: 1 µg/mL (≈ 5.84 µM)
[13]
  MIC: 4 µg/mL (≈ 23.4 µM)
[14]
  MIC: 8 µg/mL (≈ 46.7 µM)
[15]
  MIC: 16 µg/mL (≈ 93.5 µM)
[16]
  MIC: 128 µg/mL (≈ 748 µM)
[17]
  MIC: 32 µg/mL (≈ 187 µM)
[18]
  MIC: 16 µg/mL (≈ 93.5 µM)
[19]
  MIC: 8 µg/mL (≈ 46.7 µM)
[20]
  MIC: 128 µg/mL (≈ 748 µM)
[21]
  MIC: 4 µg/mL (≈ 23.4 µM)
[22]
  MIC: 0.5 µg/mL (≈ 2.92 µM)
[23]
  MIC: 2 µg/mL (≈ 11.7 µM)
[24]
  MIC: 64 µg/mL (≈ 374 µM)
[25]
  MIC: 4 µg/mL (≈ 23.4 µM)
[26]
  MIC: 16 µg/mL (≈ 93.5 µM)
[27]
  MIC: 16 µg/mL (≈ 93.5 µM)
